Sampled rows, rich in hits. Any-hit rate of the full collection: about 5.3%.
T cruzi repl: inhibitors of intracellular T. cruzi growth, primary screen, luminescence, NIH3T3 host cells | T. cruzi beta-gal in NIH3T3, 90 h | inhibition, % (concentration not given with the values) | AID 1885, 2009 | 1.4% of 300,000 active;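 active means mean inhibition across valid replicates above about 55%, limit read from the data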;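 further: signal also drops with host cell toxicity which is not excluded here; 0% = plate median of DMSO wells and 100% = zero luminescence signal; higher percent means less beta-gal luminescence so fewer parasites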
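Test system: β-gal T. cruzi (Tulahuen C4) inside NIH/3T3 cells / Quantity: 5,000 cells/well / Measured by: luminescence from GalScreen with 0.05% NP40, read after 60 min / Medium: DMEM plus 2% FBS / Measure: parasite load inhibition, % / Reagent: Tulahuen C4 trypomastigotes, 5000/well / Schedule: co-culture of at least 90 h after 3 h attachment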
Calb FLC: C. albicans growth inhibition with fluconazole, primary screen, CaCi-2 strain, Alamar Blue fluorescence. growth inhibition, % (no concentration beside the values). C. albicans CaCi-2 + fluconazole, 48 h. 0.57% of 300,000 active;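 active means growth inhibition above about 58% in most replicates, limit read from the data, passing the limit was not always enough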;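 further: all wells also contain fluconazole at 8 µg/ml as a sub-toxic cotreatment; 0% = median of DMSO wells and 100% = median of geldanamycin control wells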
Beta cell apopt: inhibitors of cytokine-induced beta cell apoptosis, primary screen, luminescence; INS-1E cytokine-induced death, ATP luminescence, 48 h; percent of positive-control rescue, neutral wells zero; protection from apoptosis, % (no concentration beside the values); 0.8% of 300,000 active; AID 435005, 2010;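 active means Every replicate reaches about 75%, or at least half do and their mean reaches it too, limit read from the data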;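 further: 0% = cytokine-treated negative control wells and 100% = positive control rescue; higher means more ATP so stronger rescue from cytokine killing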
Mdm2-MdmX inh: inhibitors of human Mdm2-MdmX association, primary screen, cell-based, luminescence, split luciferase, SaOS-2, uHTS | AID 485346, 2010 | 3% of 330,000 active | inhibition, % at 8 µM | Protein Mdm4 (Homo sapiens) + E3 ubiquitin-protein ligase Mdm2 (Homo sapiens), … | SaOS-2 split-luciferase Mdm2/MdmX complementation;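 active means inhibition of at least 50% at 8 µM in the primary screen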
CSC inhib: cancer stem cell viability inhibitors, primary screen, luminescence | cancer stem cell-like cells viability | inhibition, % at 7.5 µM | 1.1% of 300,000 active | AID 2717, 2010; in the data active means inhibition above about 75%; tested in HMLE shEcad cells
NALP3 yeast inh: NALP3 inflammasome inhibitors in reconstituted yeast, primary screen, luminescence, uHTS. Yeast reconstituted NLRP3/ASC/caspase-1, beta-gal luminescence, 24 h. inhibition, % at 10 µM. 0.39% of 330,000 active. AID 2825, 2010;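 active means inhibition of 50% or more; inactive means inhibition below 50%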;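 further: plate controls were induced DMSO wells for no effect and uninduced yeast grown without galactose for full effect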
NALP3 confirm: NALP3 inhibitors retested in yeast, confirmation, luminescence, single concentration; inhibition, % at 10 µM; yeast expressing human NALP3; shares compounds with NALP3 yeast inh; 81% of 1,300 active; in the data active means inhibition above about 48%
Casp1-ASC yeast: CASP1-PYCARD signaling inhibition in yeast, confirmatory test, counterassay for NLRP3 inhibitor program, one-dose. 66% of 1,000 active. inhibition, % at 10 µM. shares compounds with NALP3 yeast inh. yeast expressing Caspase-1-ASC, luminescence counter screen
NALP3 yeast rt: NALP3 inhibitors in yeast, repeat test, confirmation, luminescence, single concentration, retest; shares compounds with NALP3 yeast inh; yeast expressing human NALP3, luminescence read-out; inhibition, % at 10 µM; 53% of 1,000 active
Numbers without * were called inactive; x = no result shown. Unless noted, no stated cut-off is given here; in the data, active means inhibition above about 50%; inactive means the rest.

SMILES	T cruzi repl	Calb FLC	Beta cell apopt	Mdm2-MdmX inh	CSC inhib	NALP3 yeast inh	NALP3 confirm	Casp1-ASC yeast	NALP3 yeast rt
COC(=O)C/C=C/[C@@H](C)[C@@H](/C=N/O[C@H](C)c1cn([C@@H]2COC[C@H]2O)nn1)NS(=O)(=O)c1ccc(C)cc1	-5.7	-2.2	5.4	3.3	-1.5	3.6	x	x	x
CC1CN(CCc2ccccc2)C(C)C/C1=N/O (stereo not given)	-26.4	5.0	22.7	-3.8	22.6	5.6	x	x	x
CC(=O)c1ccccc1OCCn1nc(C(=O)O)c2ccccc2c1=O	1.0	6.5	-1.3	-9.4	-3.4	14.1	x	x	x
O=c1c(O)c(-c2cccs2)oc2ccccc12	27.0	-5.2	8.6	48.0	19.4	67.4*	86.5*	78.5*	73.3*
O=C(Nc1ccc2c(c1)Cc1ccccc1-2)c1ccncc1	2.6	5.0	2.0	-80.6	10.3	53.2*	-16.5	x	x
Cc1ccccc1Oc1nc2c(c(=O)n(C)c(=O)n2C)n1C	-13.6	-2.4	-7.0	3.0	-3.0	21.5	x	x	x
CCCCn1c(SCC(=O)N2CC(C)CC(C)C2)nc2cc(S(N)(=O)=O)ccc21 (stereo not given)	-2.0	-7.1	-5.1	-5.0	-9.2	6.7	x	x	x
CCCCCn1c(N2CCN(Cc3ccccc3)CC2)nc2c1c(=O)[nH]c(=O)n2C	11.4	0.3	x	21.2	-13.1	13.1	x	x	x
O=C(Nc1nccs1)c1ccc(Cl)s1	-13.5	-5.6	-5.0	-46.8	6.7	51.0*	69.6*	60.5*	49.5
CCOc1ccc(C(=O)N/N=C(/C)C2C(=O)c3ccccc3C2=O)cc1	-1.1	11.2	4.5	-3.6	3.1	17.0	x	x	x
Cn1c(=O)c2c(ncn2CC(=O)OCC(=O)Nc2sccc2C(N)=O)n(C)c1=O	-1.0	-4.5	-6.6	9.4	x	4.3	x	x	x
NCCNC[C@@H]1COC2(CCCCCCCCCCC2)O1	10.0	-9.7	-15.4	24.6	-8.4	58.6*	74.5*	x	x
COc1ccc(C2CC(c3ccccc3)=NN2C(=O)COC(=O)c2cccnc2Cl)cc1 (stereo not given)	1.2	12.7	5.4	-15.7	-5.6	-8.7	x	x	x
COc1cc(S(=O)(=O)N2CCCC2)c(C)cc1C	17.5	-2.2	x	7.1	-8.4	59.8*	77.0*	57.7*	43.2
COc1ccc(CNC(=O)Cc2ccc(OC)c(S(=O)(=O)N3CCOCC3)c2)cc1	4.8	-0.8	-0.5	-17.1	-10.7	7.3	x	x	x
Cc1csc2c(N3CCN(S(=O)(=O)c4ccc(Cl)cc4)CC3)ncnc12	6.6	-7.2	-5.5	-1.8	4.2	68.1*	54.9*	38.3	28.9
CN(CCOc1ccccc1)c1ccc(S(=O)(=O)N2CCCCC2)cn1	14.9	-4.1	7.6	8.9	14.6	55.5*	59.6*	47.5	51.8*
Cc1ccc(S(=O)(=O)NCCC(=O)N2CCC(Cc3ccccc3)CC2)cc1	6.8	-0.8	-3.9	1.7	4.1	23.5	x	x	x
CC(C(=O)Nc1cccc(C#N)c1)N(C)CCOc1ccccc1 (stereo not given)	11.7	-12.6	1.7	-2.8	9.1	31.9	x	x	x
Cc1nn(C(C)C(=O)NCc2ccco2)c(C)c1[N+](=O)[O-] (stereo not given)	4.2	-4.0	-2.6	7.3	-3.2	13.3	x	x	x
COc1ccc(-c2c(-c3ccc4c(c3)OCO4)noc2C)cn1	2.0	-5.5	3.7	33.3	9.1	21.0	x	x	x
CCOc1cc(NC(=S)NCC2CCCO2)c(OCC)cc1NC(=O)c1ccccc1C (stereo not given)	13.5	24.4	0.6	-3.8	-2.6	5.3	x	x	x
Cc1ccc(-c2csc(NC(=O)c3ccc(F)cc3)c2C(=O)O)cc1	-5.6	-15.3	6.5	4.8	18.9	83.5*	90.6*	91.7*	38.2
O=S(=O)(NCCC1=CCCCC1)c1cccc(S(=O)(=O)N2CCOCC2)c1	-12.7	-24.4	11.8	-14.8	x	5.3	x	x	x
COc1ccc(NC(=O)C#Cc2ccccc2)cc1	3.6	2.6	-8.2	14.0	18.6	66.9*	76.0*	48.1	62.1*
SMILES	T cruzi repl	Calb FLC	Beta cell apopt	Mdm2-MdmX inh	CSC inhib	NALP3 yeast inh	NALP3 confirm	Casp1-ASC yeast	NALP3 yeast rt
CCCOc1ccc(/C=N/NC(=O)CN2CCCCC2)cc1OCC	1.3	-21.7	-4.8	1.2	-6.6	10.7	x	x	x
C[C@@]12C(=O)Nc3ccc(Br)cc3C(=O)N1[C@H]1c3ccccc3OC[C@@H]1[C@@H]2c1ccccc1	x	x	4.7	35.2	23.8	87.5*	89.4*	89.8*	74.2*
O=C(/C=C/c1cccc(Cl)c1)Nc1ccncc1	-6.6	20.9	1.2	8.8	-15.3	8.7	x	x	x
Cn1nnc(NC(=S)NC(=O)c2cccc3c(Cl)cccc23)n1	-56.2	6.3	-0.4	23.0	3.0	54.1*	64.4*	74.2*	46.4
Cc1nc2ccc3nc(NC(=O)c4ccc(S(=O)(=O)N5CCOCC5)cc4)sc3c2s1	x	x	x	12.8	-11.9	3.2	x	x	x
O=S(=O)(c1ccc(Cl)cc1)N1CCN(c2ncnc3sccc23)CC1	x	x	83.4*	12.2	11.7	50.2*	51.9*	43.6	37.0
CC(C)OCc1ccc(C(=O)N2CCN(S(=O)(=O)c3ccc(Br)s3)CC2)cc1	x	x	-2.5	-7.5	1.8	18.2	x	x	x
COc1ccc(-c2csc(NC(=O)c3ccc(C(C)(C)C)cc3)c2C(=O)O)cc1	33.1	44.9	9.0	29.0	36.6	87.0*	85.7*	94.5*	86.5*
Cc1ccc2c(c1)C(=O)N1[C@H]3c4ccccc4OC[C@@H]3[C@H](c3ccccc3)[C@]1(C)C(=O)N2	x	x	-1.9	13.1	13.8	70.1*	83.1*	84.2*	72.7*
O=C(C1CC1)N1CCc2cc(S(=O)(=O)N3CCN(c4ccccc4)CC3)ccc21	7.5	-30.2	3.7	29.4	-5.0	3.9	x	x	x
Cc1cc(N2CCCC2)ccc1/C=C1\NC(=S)N(C)C1=O	5.3	-5.2	38.1	-127.1	3.5	50.9*	50.0*	50.5*	46.8
CC1CCc2c(C(=O)Nc3nccs3)csc2C1 (stereo not given)	-21.7	-7.1	2.9	-51.0	20.8	58.1*	69.2*	76.8*	46.0
O=C(NCC1CCCO1)c1ccc2c(c1)ncn2-c1cccc(F)c1 (stereo not given)	-11.2	7.7	-2.3	3.4	-9.2	1.4	x	x	x
O/N=C/c1cc(Br)cc(Br)c1OCc1ccccc1	-1.1	-0.1	-3.8	44.5	3.6	-102.4	-40.0	x	x
CCOC(=O)c1c(NC(=O)CSc2nnc(C)o2)sc(C)c1C	-4.8	3.2	-1.6	-6.2	-4.1	51.9*	54.2*	47.6	34.4
COc1ccc(N2CCN(C(=S)NCCc3ccccc3)CC2)cc1	-16.0	-14.9	1.2	12.8	x	26.3	x	x	x

High-throughput results deposited in PubChem BioAssay by several laboratories.
